Measured values as given in ChEMBL document CHEMBL1132716, “Agonist selectivity of mGluR1 and mGluR2 metabotropic receptors: a different environment but similar recognition of an extended glutamate conformation” (J Med Chem, 1999).
The source made the active and inactive calls. The rule behind the calls is not given here.

How the values were obtained:
[1] = biological target: Metabotropic glutamate receptor 2 (Rattus norvegicus, UniProt P31421); test: Inhibitory activity against Metabotropic glutamate receptor 2 in the rat HEK 293 cells.; format: cell-based, HEK293
Chain of Metabotropic glutamate receptor 2 (Rattus norvegicus, UniProt P31421) (P31421 whole entry): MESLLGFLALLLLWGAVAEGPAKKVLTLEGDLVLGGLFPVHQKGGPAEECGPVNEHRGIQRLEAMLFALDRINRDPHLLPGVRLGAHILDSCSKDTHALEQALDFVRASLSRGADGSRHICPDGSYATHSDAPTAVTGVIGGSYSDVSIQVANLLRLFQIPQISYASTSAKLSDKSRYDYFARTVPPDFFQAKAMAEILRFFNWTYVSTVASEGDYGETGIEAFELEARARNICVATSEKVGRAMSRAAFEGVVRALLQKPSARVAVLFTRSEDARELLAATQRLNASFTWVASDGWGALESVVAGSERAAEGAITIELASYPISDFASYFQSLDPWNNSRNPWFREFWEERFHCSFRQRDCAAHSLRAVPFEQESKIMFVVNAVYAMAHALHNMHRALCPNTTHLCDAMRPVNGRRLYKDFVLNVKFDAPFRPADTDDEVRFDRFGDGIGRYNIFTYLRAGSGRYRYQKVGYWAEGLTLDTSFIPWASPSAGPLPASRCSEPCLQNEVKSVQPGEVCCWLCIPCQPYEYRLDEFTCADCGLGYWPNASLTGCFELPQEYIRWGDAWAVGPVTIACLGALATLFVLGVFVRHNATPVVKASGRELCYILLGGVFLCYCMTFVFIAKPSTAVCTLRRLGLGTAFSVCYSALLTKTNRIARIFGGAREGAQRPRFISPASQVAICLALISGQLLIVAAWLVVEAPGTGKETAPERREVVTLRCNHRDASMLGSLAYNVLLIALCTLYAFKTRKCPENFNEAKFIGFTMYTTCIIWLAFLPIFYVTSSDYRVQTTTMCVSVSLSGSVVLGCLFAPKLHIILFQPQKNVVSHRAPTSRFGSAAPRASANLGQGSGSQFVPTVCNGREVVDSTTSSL
Method in brief: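 Rat mGluR2 transiently expressed in HEK 293 cells, cotransfected with chimeric G-protein Gqi9 so the receptor couples to PLC; activity read as agonist-induced inositol phosphate formation. At least eight concentrations over 3 orders of magnitude gave full dose-response curves, Hill-equation fit giving maximal effect, EC50 (or IC50) and Hill coefficient.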

[2] = biological target: Metabotropic glutamate receptor 2 (Rattus norvegicus) (UniProt P31421); test: Ratio between EC50 of compound and glutamate measured against Metabotropic glutamate receptor 2; format: functional
Chain of Metabotropic glutamate receptor 2 (Rattus norvegicus) (P31421 19-872 limits assumed): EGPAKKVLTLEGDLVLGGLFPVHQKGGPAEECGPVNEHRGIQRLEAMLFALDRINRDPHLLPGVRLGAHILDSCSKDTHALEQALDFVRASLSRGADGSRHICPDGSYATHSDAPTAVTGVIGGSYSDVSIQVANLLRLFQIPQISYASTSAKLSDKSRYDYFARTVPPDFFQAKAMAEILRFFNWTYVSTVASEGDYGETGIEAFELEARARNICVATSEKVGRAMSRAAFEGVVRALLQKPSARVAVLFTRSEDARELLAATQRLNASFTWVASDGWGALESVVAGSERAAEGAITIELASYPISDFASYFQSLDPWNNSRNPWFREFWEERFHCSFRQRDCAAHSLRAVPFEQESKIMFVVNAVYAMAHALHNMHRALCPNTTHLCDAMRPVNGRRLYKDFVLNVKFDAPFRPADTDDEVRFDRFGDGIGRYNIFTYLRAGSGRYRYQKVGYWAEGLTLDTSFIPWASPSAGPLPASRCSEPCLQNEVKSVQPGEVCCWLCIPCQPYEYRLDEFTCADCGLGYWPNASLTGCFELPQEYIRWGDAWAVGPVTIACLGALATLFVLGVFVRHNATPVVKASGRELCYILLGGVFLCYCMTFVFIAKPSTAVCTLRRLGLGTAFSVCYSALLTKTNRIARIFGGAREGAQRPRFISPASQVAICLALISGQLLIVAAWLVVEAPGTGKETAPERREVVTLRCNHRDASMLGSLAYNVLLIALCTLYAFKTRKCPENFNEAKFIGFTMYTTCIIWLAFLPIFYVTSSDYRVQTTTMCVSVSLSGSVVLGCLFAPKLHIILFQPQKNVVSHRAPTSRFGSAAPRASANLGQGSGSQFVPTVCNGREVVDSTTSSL
Method in brief: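 mGluR2 (rat, transient in HEK 293 cells with co-expressed Gqi9 chimera) inositol phosphate formation; EC50 from Hill fits of at least eight concentrations over 3 orders of magnitude, reported as ratio to the glutamate EC50 determined under the same conditions.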

[3] = biological target: T1, Metabotropic glutamate receptor 1 (Rattus norvegicus, UniProt P23385); test: Inhibitory activity against Metabotropic glutamate receptor 1 in the rat LLC-PK1/HEK 293 cells.; format: cell-based, HEK293
T1 sequence (P23385 whole entry): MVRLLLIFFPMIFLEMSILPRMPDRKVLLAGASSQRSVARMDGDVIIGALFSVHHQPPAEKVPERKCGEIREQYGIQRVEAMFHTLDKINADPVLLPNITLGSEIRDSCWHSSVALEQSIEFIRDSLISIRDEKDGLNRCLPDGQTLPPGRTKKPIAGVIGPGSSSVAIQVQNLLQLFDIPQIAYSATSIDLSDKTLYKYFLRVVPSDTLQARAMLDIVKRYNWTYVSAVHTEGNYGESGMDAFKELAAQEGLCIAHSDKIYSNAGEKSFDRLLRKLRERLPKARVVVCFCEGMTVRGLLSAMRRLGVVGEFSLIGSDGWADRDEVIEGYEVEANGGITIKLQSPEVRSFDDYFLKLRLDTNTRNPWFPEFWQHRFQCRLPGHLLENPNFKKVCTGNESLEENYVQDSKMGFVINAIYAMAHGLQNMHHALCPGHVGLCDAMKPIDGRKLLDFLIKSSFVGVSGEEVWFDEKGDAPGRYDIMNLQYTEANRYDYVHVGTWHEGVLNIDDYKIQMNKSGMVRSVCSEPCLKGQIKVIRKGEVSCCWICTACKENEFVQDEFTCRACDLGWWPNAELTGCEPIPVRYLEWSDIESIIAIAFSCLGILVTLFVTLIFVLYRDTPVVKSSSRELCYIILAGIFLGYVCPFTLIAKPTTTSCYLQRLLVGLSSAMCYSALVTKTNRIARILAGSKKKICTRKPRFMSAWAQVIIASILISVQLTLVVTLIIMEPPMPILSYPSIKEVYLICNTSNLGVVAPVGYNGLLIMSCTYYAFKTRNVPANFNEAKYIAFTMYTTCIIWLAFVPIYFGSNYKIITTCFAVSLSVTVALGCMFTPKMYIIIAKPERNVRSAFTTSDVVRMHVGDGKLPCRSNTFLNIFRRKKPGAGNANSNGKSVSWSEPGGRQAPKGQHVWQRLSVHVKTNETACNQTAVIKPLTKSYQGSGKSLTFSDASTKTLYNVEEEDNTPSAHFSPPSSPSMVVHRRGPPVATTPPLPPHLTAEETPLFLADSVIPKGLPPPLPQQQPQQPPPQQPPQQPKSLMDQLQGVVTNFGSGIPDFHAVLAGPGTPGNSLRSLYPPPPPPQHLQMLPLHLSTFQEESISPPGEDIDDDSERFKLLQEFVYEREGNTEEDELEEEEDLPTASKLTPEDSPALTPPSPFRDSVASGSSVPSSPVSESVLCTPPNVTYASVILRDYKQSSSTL
Method in brief: (§1)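 Rat mGluR1a transiently expressed in LLC-PK1 or HEK 293 cells; receptor activity read as agonist-induced inositol phosphate formation. At least eight agonist concentrations spanning 3 orders of magnitude gave full dose-response curves, fitted to a Hill equation for maximal effect, EC50 (or IC50) and Hill coefficient.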

[4] = biological target: Metabotropic glutamate receptor 1 (Rattus norvegicus) (UniProt P23385); test: Ratio between EC50 of compound and glutamate measured against metabotropic glutamate receptor 1; format: functional
Chain of Metabotropic glutamate receptor 1 (Rattus norvegicus) (P23385 19-1199 limits assumed): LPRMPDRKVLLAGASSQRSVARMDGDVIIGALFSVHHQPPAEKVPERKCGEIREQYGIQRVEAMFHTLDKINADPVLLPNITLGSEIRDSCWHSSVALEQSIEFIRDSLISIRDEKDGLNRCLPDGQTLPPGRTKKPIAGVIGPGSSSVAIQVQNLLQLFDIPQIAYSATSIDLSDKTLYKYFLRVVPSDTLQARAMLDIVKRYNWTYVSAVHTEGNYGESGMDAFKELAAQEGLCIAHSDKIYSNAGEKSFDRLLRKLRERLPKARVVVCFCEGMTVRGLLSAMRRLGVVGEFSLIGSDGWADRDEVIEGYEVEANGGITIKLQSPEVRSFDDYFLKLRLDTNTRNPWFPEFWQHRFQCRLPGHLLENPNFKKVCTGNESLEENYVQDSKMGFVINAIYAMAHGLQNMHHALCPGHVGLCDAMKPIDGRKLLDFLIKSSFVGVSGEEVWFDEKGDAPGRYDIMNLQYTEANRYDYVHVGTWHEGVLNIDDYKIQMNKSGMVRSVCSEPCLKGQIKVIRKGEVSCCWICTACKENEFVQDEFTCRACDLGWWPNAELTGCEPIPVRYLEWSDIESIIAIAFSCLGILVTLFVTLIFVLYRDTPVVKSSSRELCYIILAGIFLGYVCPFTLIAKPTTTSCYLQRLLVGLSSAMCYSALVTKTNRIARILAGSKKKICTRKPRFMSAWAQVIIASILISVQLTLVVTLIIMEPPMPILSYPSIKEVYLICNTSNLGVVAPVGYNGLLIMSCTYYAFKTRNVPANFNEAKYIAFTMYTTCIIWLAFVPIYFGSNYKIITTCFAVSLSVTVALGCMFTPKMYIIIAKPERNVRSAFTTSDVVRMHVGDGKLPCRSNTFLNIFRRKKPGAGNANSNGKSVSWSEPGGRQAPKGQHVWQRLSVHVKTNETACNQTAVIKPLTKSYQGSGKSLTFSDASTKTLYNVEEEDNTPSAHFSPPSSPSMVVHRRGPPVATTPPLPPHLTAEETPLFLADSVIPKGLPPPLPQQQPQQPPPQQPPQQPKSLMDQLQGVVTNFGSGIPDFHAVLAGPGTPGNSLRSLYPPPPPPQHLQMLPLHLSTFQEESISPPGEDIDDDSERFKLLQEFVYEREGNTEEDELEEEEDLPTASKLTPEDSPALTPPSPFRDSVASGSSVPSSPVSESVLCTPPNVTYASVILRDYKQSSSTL
Method in brief: (§2)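 mGluR1a (rat, transient in LLC-PK1 or HEK 293 cells) inositol phosphate formation; EC50 from Hill fits of at least eight-point curves over 3 log units, expressed as ratio of compound EC50 to glutamate EC50 measured in the same assay.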

[5] = biological target: T1, Metabotropic glutamate receptor 1; test: Inhibitory activity against Metabotropic glutamate receptor 1 in the rat LLC-PK1/HEK 293 cells.; No effect; format: cell-based; settings: hek293; method in brief: as §1
[6] = biological target: Metabotropic glutamate receptor 2 (Homo sapiens, UniProt Q14416); test: Inhibitory activity against human Metabotropic glutamate receptor 2
Chain of Metabotropic glutamate receptor 2 (Homo sapiens, UniProt Q14416) (Q14416 whole entry): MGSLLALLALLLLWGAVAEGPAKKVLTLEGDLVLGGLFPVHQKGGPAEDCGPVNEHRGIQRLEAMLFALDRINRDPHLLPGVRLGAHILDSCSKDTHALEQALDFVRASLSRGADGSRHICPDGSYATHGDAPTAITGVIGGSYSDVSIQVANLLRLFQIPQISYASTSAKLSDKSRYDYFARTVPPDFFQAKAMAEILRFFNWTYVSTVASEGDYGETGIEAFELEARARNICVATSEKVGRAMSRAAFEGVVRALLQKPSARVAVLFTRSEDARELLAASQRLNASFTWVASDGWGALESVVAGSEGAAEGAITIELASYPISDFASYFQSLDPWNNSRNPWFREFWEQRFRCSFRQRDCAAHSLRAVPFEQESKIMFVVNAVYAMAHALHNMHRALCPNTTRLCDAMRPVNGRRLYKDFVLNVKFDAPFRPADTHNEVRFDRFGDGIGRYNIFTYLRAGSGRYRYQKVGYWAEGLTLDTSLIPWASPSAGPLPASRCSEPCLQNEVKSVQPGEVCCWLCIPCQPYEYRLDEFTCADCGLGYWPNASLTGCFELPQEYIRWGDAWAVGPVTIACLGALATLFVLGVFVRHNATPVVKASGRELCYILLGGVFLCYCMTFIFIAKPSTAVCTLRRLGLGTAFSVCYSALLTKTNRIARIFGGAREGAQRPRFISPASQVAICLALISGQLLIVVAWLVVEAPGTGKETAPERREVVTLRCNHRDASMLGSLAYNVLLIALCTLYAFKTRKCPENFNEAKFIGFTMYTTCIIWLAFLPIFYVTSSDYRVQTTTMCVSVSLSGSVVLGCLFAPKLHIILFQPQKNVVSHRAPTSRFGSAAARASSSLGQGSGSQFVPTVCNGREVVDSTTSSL

[7] = biological target: Metabotropic glutamate receptor 1 (Rattus norvegicus) (UniProt P23385); test: Ratio between the measured EC50 and the glutamate EC50 measured against Metabotropic glutamate receptor 1; No effect; format: functional; method in brief: as §2
[8] = biological target: T1, Metabotropic glutamate receptor 1; test: Inhibitory activity against Metabotropic glutamate receptor 1 in the rat LLC-PK1/HEK 293 cells; format: cell-based, HEK293; method in brief: as §1

Row | Compound | EC50 ratio [2] | EC50 ratio [4] | other results
1 | N[C@H](C(=O)O)C12CC(C(=O)O)(C1)C2 | > 60 |  | IC50 [1]: > 300 µM; IC50 [3]: 25 µM
2 | C[C@@](N)(CCC(=O)O)C(=O)O |  | > 80 | 
3 | N[C@H](C(=O)O)[C@@H]1C[C@H]1C(=O)O |  | 20 | 
4 | O=C(O)[C@H]1C[C@H](C(=O)O)N1 | > 80 | 15 | 
5 | N[C@@H](C[C@H](CCCC(c1ccccc1)c1ccccc1)C(=O)O)C(=O)O |  |  | IC50 [5]: Not Active; IC50 [6]: 0.4 µM
6 | N[C@H](C(=O)O)c1cc(O)no1 | 25 | 0.91 | 
7 | NC1(C(=O)O)C2CCC1C(C(=O)O)C2 (stereo unspecified) | > 80 | > 80 | IC50 [1]: > 1000 µM; IC50 [3]: > 1000 µM
8 | N[C@@]1(C(=O)O)CC[C@H](C(=O)O)C1 | 1.2 | > 25 | 
9 | N[C@H](C(=O)O)C1[C@@H](C(=O)O)[C@@H]1C(=O)O (stereo partly specified) | 0.03 |  | IC50 [3]: 389 µM
10 | N[C@@H](C[C@H](CC(c1ccccc1)c1ccccc1)C(=O)O)C(=O)O |  |  | IC50 [5]: Not Active; IC50 [6]: 3 µM
11 | N[C@@]1(C(=O)O)CN[C@@H](C(=O)O)C1 | 0.4 | > 80 | 
12 | N[C@H](C(=O)O)c1cc(O)cc(O)c1 |  | 0.53 | 
13 | CC(CC(N)C(=O)O)C(=O)O (racemic) | 0.53 | 0.65 | 
14 | N[C@@]1(C(=O)O)CC[C@@H](C(=O)O)C1 | 1.6 | 0.75 | 
15 | NC1(C(=O)O)CC2CC1C2C(=O)O (stereo in doubt; 14) | 131 | 47 | 
16 | C=C(C[C@H](N)C(=O)O)C(=O)O |  | 0.7 | 
17 | N[C@@H](CC(C(=O)O)C(=O)O)C(=O)O |  |  | IC50 [1]: 102 µM; EC50 ratio [7]: inactive; IC50 [5]: Not Active
18 | N[C@]1(C(=O)O)C[C@H](C(=O)O)[C@H](C(=O)O)C1 |  |  | IC50 [1]: 88 µM; EC50 ratio [7]: inactive; IC50 [3]: 115 µM
19 | N[C@@H](CCC(=O)O)C(=O)O | 1 | 1 | 
20 | C[C@@H](C[C@H](N)C(=O)O)C(=O)O | 0.3 | 0.5 | 

Row | Compound | EC50 ratio [2] | EC50 ratio [4] | other results
21 | C[C@H](C[C@@H](N)C(=O)O)C(=O)O | 1.1 | 4.9 | 
22 | NC1(C(=O)O)CC2CC1C2C(=O)O (stereo in doubt; 13) | 186 | 25 | 
23 | N[C@]1(C(=O)O)CC[C@H](C(=O)O)C1 | 10 | 10 | 
24 | N[C@H](C(=O)O)c1cccc(O)c1 | > 80 | 7.8 | 
25 | C[C@](N)(CCC(=O)O)C(=O)O |  | > 80 | 
26 | C[C@H](CC(=O)O)[C@H](N)C(=O)O | 12 | 23 | 
27 | N[C@@H](Cn1oc(=O)[nH]c1=O)C(=O)O | > 90 | 0.02 | 
28 | C=C(C[C@@H](N)C(=O)O)C(=O)O |  | 14 | 
29 | NC1(C(=O)O)CC2CCC1C2C(=O)O (stereo in doubt; 10) | > 80 | > 80 | 
30 | C[C@H](C[C@H](N)C(=O)O)C(=O)O | 23 | 4.6 | 
31 | N[C@H](C(=O)O)[C@H]1C[C@@H]1C(=O)O | 0.04 | 5 | 
32 | N[C@@]1(C(=O)O)CC[C@H]2[C@H](C(=O)O)[C@H]21 | 0.004 |  | IC50 [3]: 458 µM
33 | C[C@@](N)(C(=O)O)[C@H]1C[C@@H]1C(=O)O |  |  | IC50 [1]: 77 µM; EC50 ratio [7]: inactive
34 | C=C(CC(N)C(=O)O)C(=O)O (racemic) | 0.4 | 1.1 | 
35 | C[C@@H](CC(=O)O)[C@H](N)C(=O)O | 80 | 13 | 
36 | NC1(C(=O)O)CC2CC1C2C(=O)O (stereo in doubt; 12) | 1.1 | 0.32 | 
37 | N[C@H](C(=O)O)c1ccc(C(=O)O)c(O)c1 | 4 |  | IC50 [8]: 40 µM
38 | NC1(C(=O)O)CC2CCC1C2C(=O)O (stereo in doubt; 8) [listing 1 of 2 here] | > 80 |  | 
39 | NC1(C(=O)O)CC2CCC1C2C(=O)O (stereo in doubt; 8) [listing 2 of 2 here] |  |  | IC50 [3]: 300 µM
40 | CC(N)(CCC(=O)O)C(=O)O (racemic) | > 80 |  | 
